The source made the active and inactive calls. The calls are words filed in the database; no cut-off is given here.
Legend:
[1] = molecular target: T1, Signal transducer and activator of transcription 5A (Homo sapiens) (UniProt P42229); experiment: Inhibition of STAT5 dimerization in human MDA-MB-231 cells assessed as inhibition of STAT5-STAT5 DNA binding activity at 5 uM after 24 hrs by EMSA; format: cell-based
T1 sequence (whole entry): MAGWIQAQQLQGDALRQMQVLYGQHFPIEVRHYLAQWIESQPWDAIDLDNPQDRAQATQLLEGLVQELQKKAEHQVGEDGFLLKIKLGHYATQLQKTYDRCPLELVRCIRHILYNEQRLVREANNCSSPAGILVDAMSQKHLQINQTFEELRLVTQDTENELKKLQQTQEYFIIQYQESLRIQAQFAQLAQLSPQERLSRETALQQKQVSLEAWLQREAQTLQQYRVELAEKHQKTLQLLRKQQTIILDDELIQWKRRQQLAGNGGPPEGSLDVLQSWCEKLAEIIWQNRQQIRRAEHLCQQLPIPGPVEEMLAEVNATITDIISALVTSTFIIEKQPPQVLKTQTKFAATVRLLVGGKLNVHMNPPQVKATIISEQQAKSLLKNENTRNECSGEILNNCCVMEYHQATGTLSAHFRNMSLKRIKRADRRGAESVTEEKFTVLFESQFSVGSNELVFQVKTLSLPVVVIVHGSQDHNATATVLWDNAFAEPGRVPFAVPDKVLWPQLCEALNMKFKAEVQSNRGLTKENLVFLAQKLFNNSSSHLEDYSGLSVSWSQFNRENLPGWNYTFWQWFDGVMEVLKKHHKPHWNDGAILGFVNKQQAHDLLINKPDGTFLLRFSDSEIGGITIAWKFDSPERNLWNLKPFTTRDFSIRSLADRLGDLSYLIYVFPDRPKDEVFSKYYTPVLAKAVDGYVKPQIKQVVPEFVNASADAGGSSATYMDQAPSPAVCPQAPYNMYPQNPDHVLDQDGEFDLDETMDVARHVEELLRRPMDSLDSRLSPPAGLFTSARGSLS
Summary of the method: (§1)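 MDA-MB-231 cells were treated at 5 µM for 0-24 h before nuclear extract preparation. Extracts were incubated with biotin-labeled probe for 30 min at room temperature, then analysed by EMSA.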

[2] = molecular target: Signal transducer and activator of transcription 3 (Homo sapiens, UniProt P40763); settings: 5 uM
[3] = Selectivity ratio of IC50 for human MCF-10A cells to IC50 for human MDA-MB-231 cells
Summary of the method: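 MTT viability assay. MCF-10A was grown in RPMI-1640 and MDA-MB-231 in DMEM, each with 10% FBS. Cells were seeded at 3000 per well and left 24 h at 37 °C. Compound was then added in triplicate with 10% FBS, at 0.1-10 µM for the cancer cells and 3.125-400 µM for MCF-10A. Absorbance was read at 595 nm. The ratio is IC50 for MCF-10A over IC50 for MDA-MB-231.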

MDA-MB-231 = experiment: Antiproliferative activity against human MDA-MB-231 cells after 24 hrs by MTT assay; format: functional, cell-based; settings: MDA-MB-231, 24 h
Summary of the method: (§2)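 Cells were seeded at 3000 per well and incubated 24 h at 37 °C. Compounds were added in triplicate with 10% FBS: 0.1-10 or 0.1-20 µM for cancer lines, 3.125-400 µM for MCF-10A. Viability was read by MTT absorbance at 595 nm, with IC50 fitted from the curves. DMSO stocks were 20 mM.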

CCRF S-180 = experiment: Antiproliferative activity against mouse S180 cells after 24 hrs by MTT assay; settings: CCRF S-180, 24 h
[4] = Antiproliferative activity against human BkPC-3 cells after 24 hrs by MTT assay; format: functional, cell-based; settings: BkPC-3, 24 h; summary of the method: as §2
[5] = Initial plasma concentration in Sprague-Dawley rat at 1 mg/kg, iv measured after 24 hrs by UPLC analysis; format: ADME, organism-based
Summary of the method: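 Rat plasma sampled from 2 min to 24 h after a single i.v. (1 mg/kg) or p.o. (10 mg/kg) dose. Parameters were derived from the concentration-time profiles. The bioanalytical method was validated to FDA guidelines for selectivity, linearity, LLOQ, accuracy, precision, recovery, matrix effect and stability.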

[6] = molecular target: T2, Signal transducer and activator of transcription 1-alpha/beta (Homo sapiens) (UniProt P42224); experiment: Inhibition of STAT1 dimerization in human MDA-MB-231 cells assessed as inhibition of STAT1-STAT1 DNA binding activity at 5 uM after 24 hrs by EMSA; format: cell-based; summary of the method: as §1
T2 sequence (whole entry): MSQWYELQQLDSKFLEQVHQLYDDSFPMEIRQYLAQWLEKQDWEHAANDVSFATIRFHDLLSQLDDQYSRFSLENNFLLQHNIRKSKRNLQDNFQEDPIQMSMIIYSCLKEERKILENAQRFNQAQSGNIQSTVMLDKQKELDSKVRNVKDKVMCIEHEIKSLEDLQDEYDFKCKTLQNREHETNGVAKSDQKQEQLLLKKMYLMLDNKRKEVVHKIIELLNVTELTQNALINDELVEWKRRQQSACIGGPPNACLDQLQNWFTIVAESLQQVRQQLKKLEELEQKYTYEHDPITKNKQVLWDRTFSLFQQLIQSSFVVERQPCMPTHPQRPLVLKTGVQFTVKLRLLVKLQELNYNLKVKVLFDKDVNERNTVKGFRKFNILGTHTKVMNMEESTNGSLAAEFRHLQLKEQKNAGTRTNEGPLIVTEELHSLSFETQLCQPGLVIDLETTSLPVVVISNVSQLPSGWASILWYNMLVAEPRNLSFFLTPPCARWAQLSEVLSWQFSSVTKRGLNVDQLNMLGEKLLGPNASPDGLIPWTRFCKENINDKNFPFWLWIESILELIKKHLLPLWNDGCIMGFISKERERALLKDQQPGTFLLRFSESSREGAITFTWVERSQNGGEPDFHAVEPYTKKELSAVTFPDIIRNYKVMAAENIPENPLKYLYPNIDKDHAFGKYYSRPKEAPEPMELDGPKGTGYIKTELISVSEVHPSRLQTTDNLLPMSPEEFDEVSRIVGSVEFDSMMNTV

[7] = Tmax in Sprague-Dawley rat plasma at 10 mg/kg, po measured after 24 hrs by UPLC analysis; format: ADME, organism-based
Summary of the method: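 Rats dosed i.v. or p.o. Plasma concentrations followed from 2 min to 24 h after dosing. The bioanalytical method was validated to FDA guidelines for selectivity, linearity, LLOQ, accuracy, precision, recovery, matrix effect and stability.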

Mus musculus = experiment: Toxicity in BALB/c nude mouse xenografted with human MDA-MB-231 cells assessed as kidney damage at 2.5 to 10 mg/kg, po qd administered for 32 days by H&E staining based light microscopy; format: organism-based; settings: in vivo, 768 h
Summary of the method: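 6-week-old female athymic SPF BALB/c nude mice received 5 x 10^6 MDA-MB-231 cells s.c. in the flank. Oral treatment began once tumors reached about 100 mm3, with 8 mice per group and a saline vehicle control. […] Treatment lasted 32 days. Heart, liver, spleen, lung and kidney were fixed 48 h in 10% neutral-buffered formaldehyde, paraffin-embedded, cut at 5 µm, H&E-stained and examined by light microscopy.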

Signal transducer and activator of transcription 3, sequence (P40763 whole entry): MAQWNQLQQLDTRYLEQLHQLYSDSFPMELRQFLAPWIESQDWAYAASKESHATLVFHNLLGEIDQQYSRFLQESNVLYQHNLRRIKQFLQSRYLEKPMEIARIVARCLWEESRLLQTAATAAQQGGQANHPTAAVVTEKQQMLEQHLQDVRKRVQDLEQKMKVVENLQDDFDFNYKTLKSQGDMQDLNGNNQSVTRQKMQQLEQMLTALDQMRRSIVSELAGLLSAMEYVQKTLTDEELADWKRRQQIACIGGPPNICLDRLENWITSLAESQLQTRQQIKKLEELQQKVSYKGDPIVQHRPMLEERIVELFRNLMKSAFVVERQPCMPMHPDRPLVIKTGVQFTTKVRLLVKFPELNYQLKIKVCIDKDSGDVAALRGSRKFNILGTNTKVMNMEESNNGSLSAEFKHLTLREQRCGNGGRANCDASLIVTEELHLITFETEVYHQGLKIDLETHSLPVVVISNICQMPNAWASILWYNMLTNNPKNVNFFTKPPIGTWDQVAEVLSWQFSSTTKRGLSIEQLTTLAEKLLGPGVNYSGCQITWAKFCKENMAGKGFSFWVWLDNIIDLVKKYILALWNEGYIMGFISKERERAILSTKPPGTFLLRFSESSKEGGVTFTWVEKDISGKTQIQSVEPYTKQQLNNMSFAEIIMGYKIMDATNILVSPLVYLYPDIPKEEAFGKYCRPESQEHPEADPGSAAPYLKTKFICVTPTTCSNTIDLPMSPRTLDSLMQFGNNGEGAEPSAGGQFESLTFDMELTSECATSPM

NS(=O)(=O)c1cccc2c1C(=O)C=C(Nc1ccccc1N1CCNCC1)C2=O
inhibition [1]: inactive
inhibition [2]: Active
Ratio IC50 [3]: 184
IC50 (MDA-MB-231): 700 nM
IC50 (CCRF S-180): 420 nM
IC50 [4]: 5100 nM
C0 at 24 h [5]: 382 ng/mL
inhibition [6]: Active
Tmax [7]: 30 min
Activity (Mus musculus): Non-Toxic

Source: ChEMBL document CHEMBL4007452, “Discovery of an Orally Selective Inhibitor of Signal Transducer and Activator of Transcription 3 Using Advanced Multiple Ligand Simultaneous Docking” (J Med Chem, 2017)
